Experimental data: ChEMBL document CHEMBL1129738, “3-Aryl-1,2-diacetamidopropane derivatives as novel and potent NK-1 receptor antagonists” (J Med Chem, 1996)

What was measured:
Substance-K receptor = molecular target: T1, Substance-K receptor (Oryctolagus cuniculus, UniProt P79218); experiment: Inhibition of neurokinin A induced contraction of rabbit pulmonary artery (RPA) tissue expressing Tachykinin receptor 2; format: functional, tissue-based; details: read-out: pA2 (converted)
T1 sequence (P79218 whole entry): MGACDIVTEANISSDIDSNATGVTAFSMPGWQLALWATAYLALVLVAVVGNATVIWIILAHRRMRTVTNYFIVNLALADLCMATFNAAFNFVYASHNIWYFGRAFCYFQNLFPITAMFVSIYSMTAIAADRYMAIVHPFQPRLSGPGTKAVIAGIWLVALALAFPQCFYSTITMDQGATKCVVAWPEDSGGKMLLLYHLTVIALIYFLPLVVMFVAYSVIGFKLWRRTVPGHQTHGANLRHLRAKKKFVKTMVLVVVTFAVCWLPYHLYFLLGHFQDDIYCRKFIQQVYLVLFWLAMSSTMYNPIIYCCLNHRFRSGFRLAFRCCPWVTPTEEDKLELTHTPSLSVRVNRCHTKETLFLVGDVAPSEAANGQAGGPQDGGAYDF

U11 MG = experiment: In vitro inhibitory activity against P induced phosphatidyl inositol turnover in UC-11 MG Astrocytoma cells; format: functional, cell-based, Homo sapiens
Outline: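 Human UC-11 MG astrocytoma cells; inhibition of substance P-induced phosphatidylinositol turnover; Ki in nM; mean of two determinations.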

U-373 MG (Homo sapiens) = experiment: In vitro inhibitory activity against P induced IL-6 secretion in U-373 MG Astrocytoma cells
Substance-P receptor [1] = molecular target: Substance-P receptor (Homo sapiens, UniProt P25103); experiment: Inhibitory activity against Tachykinin receptor 1 in human IM-9 cells using [125I]-labeled Boltan-Hunter substance P as radioligand; format: cell-based
Chain of Substance-P receptor (Homo sapiens, UniProt P25103) (P25103 whole entry): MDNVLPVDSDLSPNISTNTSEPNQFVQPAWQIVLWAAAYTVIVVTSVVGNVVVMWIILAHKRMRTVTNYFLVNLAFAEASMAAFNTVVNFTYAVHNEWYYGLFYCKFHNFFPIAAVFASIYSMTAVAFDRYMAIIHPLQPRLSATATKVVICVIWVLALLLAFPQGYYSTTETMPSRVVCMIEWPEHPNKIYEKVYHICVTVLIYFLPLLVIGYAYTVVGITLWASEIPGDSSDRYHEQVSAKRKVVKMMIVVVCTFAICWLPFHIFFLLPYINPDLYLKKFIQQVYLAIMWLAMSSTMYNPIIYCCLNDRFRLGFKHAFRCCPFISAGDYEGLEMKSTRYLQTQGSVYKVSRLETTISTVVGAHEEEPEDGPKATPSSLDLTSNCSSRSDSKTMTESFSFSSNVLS

Substance-P receptor [2] = molecular target: Substance-P receptor (Cavia porcellus, UniProt P30547); experiment: Inhibitory activity against Tachykinin receptor 1 in guinea pig brain using [125I]-labeled Boltan-Hunter substance P as radioligand
Chain of Substance-P receptor (Cavia porcellus, UniProt P30547) (P30547 whole entry): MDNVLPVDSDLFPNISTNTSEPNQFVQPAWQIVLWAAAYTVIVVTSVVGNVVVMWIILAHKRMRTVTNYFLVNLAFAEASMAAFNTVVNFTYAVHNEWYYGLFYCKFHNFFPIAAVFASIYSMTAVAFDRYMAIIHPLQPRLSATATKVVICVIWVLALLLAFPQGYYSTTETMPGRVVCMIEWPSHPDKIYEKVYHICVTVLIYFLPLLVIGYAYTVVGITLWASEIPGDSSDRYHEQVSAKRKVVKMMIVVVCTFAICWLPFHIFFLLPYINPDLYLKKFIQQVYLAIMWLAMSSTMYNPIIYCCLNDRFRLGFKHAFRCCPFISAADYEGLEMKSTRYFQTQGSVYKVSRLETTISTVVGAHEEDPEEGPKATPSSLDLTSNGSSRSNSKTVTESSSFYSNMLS

Substance-P receptor [3] = molecular target: Substance-P receptor (Rattus norvegicus, UniProt P14600); experiment: Inhibitory activity against Tachykinin receptor 1 in rat brain using [125I]-labeled Boltan-Hunter substance P as radioligand; format: tissue-based
Chain of Substance-P receptor (Rattus norvegicus, UniProt P14600) (P14600 whole entry): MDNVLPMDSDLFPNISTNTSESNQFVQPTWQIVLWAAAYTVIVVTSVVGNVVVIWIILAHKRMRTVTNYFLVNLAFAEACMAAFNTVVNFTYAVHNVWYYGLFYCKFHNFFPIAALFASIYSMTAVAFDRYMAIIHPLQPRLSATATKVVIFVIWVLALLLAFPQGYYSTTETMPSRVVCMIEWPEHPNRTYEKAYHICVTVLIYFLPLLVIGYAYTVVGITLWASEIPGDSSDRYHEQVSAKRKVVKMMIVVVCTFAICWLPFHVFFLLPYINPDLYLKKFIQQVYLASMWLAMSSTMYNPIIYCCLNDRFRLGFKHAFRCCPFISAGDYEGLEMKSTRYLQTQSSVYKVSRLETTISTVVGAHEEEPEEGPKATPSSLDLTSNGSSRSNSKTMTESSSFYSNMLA

Substance-P receptor [4] = molecular target: Substance-P receptor (Mus musculus, UniProt P30548); experiment: Inhibitory activity against Tachykinin receptor 1 in mouse brain using [125I]-labeled Boltan-Hunter substance P as radioligand; format: tissue-based
Chain of Substance-P receptor (Mus musculus, UniProt P30548) (P30548 whole entry): as the sequence (P14600 whole entry) above, with M7V, I15T, V266I, E367D counted along it

Neuromedin-K receptor = molecular target: T2, Neuromedin-K receptor (Rattus norvegicus, UniProt P16177); experiment: Inhibition of neurokinin B induced contraction of rat portal vein (RPV) tissue expressing Tachykinin receptor 3; format: functional; details: read-out: pA2 (converted)
T2 sequence (P16177 whole entry): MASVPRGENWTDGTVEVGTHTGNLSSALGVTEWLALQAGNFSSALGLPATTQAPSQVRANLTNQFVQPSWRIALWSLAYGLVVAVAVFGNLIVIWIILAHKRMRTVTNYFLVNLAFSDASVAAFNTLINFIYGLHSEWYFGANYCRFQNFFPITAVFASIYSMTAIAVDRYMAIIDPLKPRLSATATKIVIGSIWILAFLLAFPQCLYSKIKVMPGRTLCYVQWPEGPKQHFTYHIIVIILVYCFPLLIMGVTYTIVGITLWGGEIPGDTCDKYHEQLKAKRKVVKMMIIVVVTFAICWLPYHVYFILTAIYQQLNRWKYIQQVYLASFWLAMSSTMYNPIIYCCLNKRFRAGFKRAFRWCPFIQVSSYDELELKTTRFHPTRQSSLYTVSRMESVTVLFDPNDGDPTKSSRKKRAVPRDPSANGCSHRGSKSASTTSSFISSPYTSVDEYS

Structure (SMILES)	IC50 (Substance-P receptor [1]) [nM]	also measured
COc1ccccc1CN(C[C@H](Cc1c[nH]c2ccccc12)NC(=O)CN1CCN(c2ccccc2)CC1)C(C)=O	–	Kb (Substance-K receptor): 20000 nM; Ki (U11 MG): 630 nM; Ki (U-373 MG (Homo sapiens)): 3500 nM
COc1ccccc1CN(CC(Cc1c[nH]c2ccccc12)NC(=O)CN1CCN(Cc2ccccc2)CC1)C(C)=O (centres undefined)	0.98	IC50 (Substance-P receptor [2]): 0.88 nM; IC50 (Substance-P receptor [3]): 16 nM
CC(=O)N(Cc1ccccc1Cl)CC(Cc1c[nH]c2ccccc12)NC(=O)CN1CCC(N2CCCCC2)CC1 (centres undefined)	0.18	–
COC(=O)CC(=O)N(Cc1ccccc1OC)CC(Cc1c[nH]c2ccccc12)NC(=O)CN1CCN(c2ccccc2)CC1 (centres undefined)	1.28	–
CC(=O)N(Cc1ccccc1)CC(Cc1c[nH]c2ccccc12)NC(=O)CN1CCN(c2ccccc2)CC1 (centres undefined)	2.2	–
CNC(=O)N(Cc1ccccc1OC)CC(Cc1c[nH]c2ccccc12)NC(=O)CN1CCN(c2ccccc2)CC1 (centres undefined)	3	–
COc1ccccc1CN(CC(Cc1c[nH]c2ccccc12)NC(=O)CN1CCC(N(C)C)CC1)C(C)=O (centres undefined)	2.8	–
COc1ccccc1CN(CC(Cc1c[nH]c2ccccc12)NC(=O)CN1CCN(c2ccccc2)CC1)C(=O)c1ccccc1 (centres undefined)	2	–
CC(=O)N(CCc1ccccc1)CC(Cc1c[nH]c2ccccc12)NC(=O)CN1CCN(c2ccccc2)CC1 (centres undefined)	126	–
COc1ccccc1CN(C[C@H](Cc1c[nH]c2ccccc12)NC(=O)CN1CCN(C2CCCCC2)CC1)C(C)=O	80.9	–
COc1ccccc1CN(CC(Cc1c[nH]c2ccccc12)NC(=O)CN1CCOCC1)C(C)=O (centres undefined)	27	–
CCN(Cc1ccccc1OC)CC(Cc1c[nH]c2ccccc12)NC(=O)CN1CCN(c2ccccc2)CC1 (centres undefined)	85	–
COc1ccccc1CN(CC(CC1CNc2ccccc21)NC(=O)CN1CCN(c2ccccc2)CC1)C(C)=O (centres undefined)	27.4	–
COc1ccccc1CC(=N)N1C[C@@H]2C(=O)CCC(c3ccccc3)(c3ccccc3)[C@@H]2C1	30	IC50 (Substance-P receptor [2]): 32 nM; IC50 (Substance-P receptor [3]): 6.7 nM; IC50 (Substance-P receptor [4]): 8.7 nM
CSc1ccccc1CN(CC(Cc1c[nH]c2ccccc12)NC(=O)CN1CCN(c2ccccc2)CC1)C(C)=O (centres undefined)	7.2	–
COc1ccccc1CN(CC(Cc1ccc2ccccc2c1)NC(=O)CN1CCN(c2ccccc2)CC1)C(C)=O (centres undefined)	11	–
COc1ccccc1CN(CC(NC(=O)CN1CCN(c2ccccc2)CC1)c1ccccc1)C(C)=O (centres undefined)	474	–
COc1ccccc1CN(CC(NC(=O)CN1CCN(c2ccccc2)CC1)C(C)C)C(C)=O (centres undefined)	> 5000	–
COc1ccccc1CN(CC(Cc1c[nH]c2ccccc12)NC(=O)CN1CCC(c2ccccc2)CC1)C(C)=O (centres undefined)	4.5	–
COc1ccccc1CN(CC(Cc1cccc2ccccc12)NC(=O)CN1CCN(c2ccccc2)CC1)C(C)=O (centres undefined)	2.73	–
COc1ccc(CN(CC(Cc2c[nH]c3ccccc23)NC(=O)CN2CCN(c3ccccc3)CC2)C(C)=O)cc1 (centres undefined)	2.5	IC50 (Substance-P receptor [3]): 1100 nM
COc1ccccc1CNCC(Cc1c[nH]c2ccccc12)NC(=O)CN1CCN(c2ccccc2)CC1 (centres undefined)	51	–
CC(=O)N(Cc1ccccc1Cl)CC(Cc1c[nH]c2ccccc12)NC(=O)CN1CCN(c2ccccc2)CC1 (centres undefined)	1.9	–
COc1ccccc1CN(CC(Cc1c[nH]c2ccccc12)NC(=O)CN1CCN(c2ccccc2)CC1)S(C)(=O)=O (centres undefined)	4	–

Structure (SMILES)	IC50 (Substance-P receptor [1]) [nM]	also measured
COc1ccccc1CN(CC(NC(=O)CN1CCN(c2ccccc2)CC1)c1ccc(Cl)c(Cl)c1)C(C)=O (centres undefined)	338	–
CC(=O)N(Cc1ccccc1Cl)C[C@H](Cc1c[nH]c2ccccc12)NC(=O)CN1CCC(N2CCCCC2)CC1	159	–
COc1ccccc1CN(C[C@@H](Cc1c[nH]c2ccccc12)NC(=O)CN1CCN(C2CCCCC2)CC1)C(C)=O	0.18	IC50 (Substance-P receptor [3]): 1.5 nM; IC50 (Substance-P receptor [4]): 1.3 nM
COc1ccccc1CN(CCNC(=O)CN1CCN(c2ccccc2)CC1)C(C)=O	> 5000	–
COc1ccccc1CN(CC(Cc1c[nH]c2ccccc12)NC(=O)CN1CC=C(c2ccccc2)CC1)C(C)=O (centres undefined)	3.1	–
COc1ccccc1CN(CC(Cc1c[nH]c2ccccc12)NC(=O)CN1CCN(c2ccccc2)CC1)C(=O)CN(C)C (centres undefined)	1.54	IC50 (Substance-P receptor [3]): 480 nM; IC50 (Substance-P receptor [4]): 200 nM
CC(=O)N(CC(Cc1c[nH]c2ccccc12)NC(=O)CN1CCN(c2ccccc2)CC1)c1ccccc1 (centres undefined)	> 5000	–
COc1ccccc1CN(C[C@@H](Cc1c[nH]c2ccccc12)NC(=O)CN1CCN(c2ccccc2)CC1)C(C)=O	–	Ki (U11 MG): 0.48 nM; Ki (U-373 MG (Homo sapiens)): 1.2 nM
COc1ccccc1CN(CC(Cc1c[nH]c2ccccc12)NC(=O)CN1CCN(C2CCCCC2)CC1)C(C)=O (centres undefined)	0.34	–
COc1ccccc1CN(C[C@H](Cc1c[nH]c2ccccc12)NC(=O)CN1CCC(N2CCCCC2)CC1)C(C)=O	–	Kb (Substance-K receptor): 20000 nM; Kb (Neuromedin-K receptor): 200 nM; Ki (U11 MG): 5600 nM
CC(=O)N(C)CC(Cc1c[nH]c2ccccc12)NC(=O)CN1CCN(c2ccccc2)CC1 (centres undefined)	> 5000	–
COc1ccccc1CN(C=O)CC(Cc1c[nH]c2ccccc12)NC(=O)CN1CCN(c2ccccc2)CC1 (centres undefined)	0.8	–
CC(=O)N(Cc1ccccc1[N+](=O)[O-])CC(Cc1c[nH]c2ccccc12)NC(=O)CN1CCN(c2ccccc2)CC1 (centres undefined)	3	–
COc1ccccc1CN(CC(Cc1csc2ccccc12)NC(=O)CN1CCN(c2ccccc2)CC1)C(C)=O (centres undefined)	1.18	–
CCCCN(CC(Cc1c[nH]c2ccccc12)NC(=O)CN1CCN(c2ccccc2)CC1)C(C)=O (centres undefined)	149	–
CCC(=O)N(Cc1ccccc1OC)CC(Cc1c[nH]c2ccccc12)NC(=O)CN1CCN(c2ccccc2)CC1 (centres undefined)	0.81	–
COc1ccccc1CN(C[C@@H](Cc1c[nH]c2ccccc12)NC(=O)CN1CCC(N2CCCCC2)CC1)C(C)=O [LANEPITANT]	–	Kb (Substance-K receptor): 20000 nM; Kb (Neuromedin-K receptor): 20000 nM; Ki (U11 MG): 1.3 nM; Ki (U-373 MG (Homo sapiens)): 5.5 nM
COc1ccccc1CN(CC(Cc1c[nH]c2ccccc12)NC(=O)CN1CCN(C)CC1)C(C)=O (centres undefined)	5.3	–
CC(=O)N(Cc1ccccc1C(F)(F)F)CC(Cc1c[nH]c2ccccc12)NC(=O)CN1CCN(c2ccccc2)CC1 (centres undefined)	3.2	–
CC(=O)N(Cc1ccccc1C)CC(Cc1c[nH]c2ccccc12)NC(=O)CN1CCN(c2ccccc2)CC1 (centres undefined)	3.2	–
CC(=O)N(CC1CCCCC1)CC(Cc1c[nH]c2ccccc12)NC(=O)CN1CCN(c2ccccc2)CC1 (centres undefined)	21.9	–
COc1ccccc1CN(CC(Cc1c[nH]c2ccccc12)NC(=O)CN1CCCCC1)C(C)=O (centres undefined)	33	–
CCOC(=O)N(Cc1ccccc1OC)CC(Cc1c[nH]c2ccccc12)NC(=O)CN1CCN(c2ccccc2)CC1 (centres undefined)	5.5	–
COc1ccccc1CN[C@H]1C2CCN(CC2)[C@H]1C(c1ccccc1)c1ccccc1 [CP-96345]	–	Kb (Substance-K receptor): 50100 nM; Kb (Neuromedin-K receptor): 2510 nM; Ki (U11 MG): 5.2 nM; Ki (U-373 MG (Homo sapiens)): 4 nM
